ChEMBL document CHEMBL5252510, “A Novel Potent Oral Series of VEGFR2 Inhibitors Abrogate Tumor Growth by Inhibiting Angiogenesis” (J Med Chem, 2016)
One block for each compound: values may come before it. The source made the active and inactive calls. No cut-off for these calls is given here.

Assays:
[1] = Volume of distribution at steady state in OFA rat at 1 mg/kg, iv measured upto 24 hrs by HPLC/UV analysis; assay type: ADME, organism-based; conditions: in vivo, read-out: Vdss
In short: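 Female OFA rats with femoral artery and vein catheters, 96 h recovery. IV into femoral vein: 2.5 mg/kg in ethanol/dimethylisosorbide/PEG400/D5W (10/15/35/40) or 1 mg/kg in NMP/PEG200 (30:70). Plasma sampled at 5, 15, 30 min, 1, 2, 4, 6, 8, 24 h; drug measured by HPLC (UV or MS-MS stated); parameters dose normalized, n=2-4.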

[2] = Dose normalized AUC(0 to infinity) in OFA rat at 3 mg/kg, po measured upto 24 hrs by HPLC/UV analysis; assay type: ADME, organism-based; conditions: in vivo
In short: (§1)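 Female OFA rats, femoral artery/vein catheterized and recovered 96 h. Oral gavage of a micronized suspension in 0.5 % carboxymethyl cellulose at 25 or 3 mg/kg. Bioavailability taken against femoral-vein iv dosing. Plasma sampled 5 min–24 h (9 time points).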

[3] = Oral bioavailability in OFA rat at 3 mg/kg measured upto 24 hrs by HPLC/UV analysis; assay type: ADME, organism-based; conditions: in vivo; in short: as §1
Mus musculus [4] = organism: Mus musculus; assay: Antiangiogenic activity in C57BL/6jNpa mouse harbouring mouse B16-BL6 cells assessed as reduction in tumor plasma volume measured after 3 days by DCE-MRI assay relative to control; assay type: functional; design: scale not given: the % may be the effect or the level left; conditions: time 3 day
In short: (§2)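 C57BL/6JNpa mice bearing B16/BL6 cervical lymph-node metastases, at least 8 per group, anaesthetized and given contrast agent; DCE-MRI Ktrans and iAUEC (permeability) and Vp (plasma volume) measured before and again after daily treatment; change per mouse recorded, mean ± SEM, one-way ANOVA with Holm-Sidak comparisons versus vehicle.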

Mus musculus [5] = organism: Mus musculus; assay: Antiangiogenic activity in C57BL/6jNpa mouse harbouring mouse B16-BL6 cells assessed as reduction in K-trans level measured after 3 days by DCE-MRI assay relative to control; assay type: functional; design: scale not given: the % may be the effect or the level left; conditions: time 3 day; in short: as §2
Mus musculus [6] = organism: Mus musculus; assay: Antiangiogenic activity in C57BL/6jNpa mouse harbouring mouse B16-BL6 cells assessed as reduction in iAUEC level measured after 3 days by DCE-MRI assay relative to control; assay type: functional; design: scale not given: the % may be the effect or the level left; conditions: time 3 day; in short: as §2
Mus musculus [7] = organism: Mus musculus; assay: Antiangiogenic activity in C57BL/6jNpa mouse harbouring mouse B16-BL6 cells assessed as reduction in iAUEC level by measuring T/C ratio measured after 3 days by DCE-MRI assay; assay type: functional; conditions: time 3 day; in short: as §2
B16-BL6 [8] = assay: Antitumor activity against mouse B16-BL6 cells implanted in C57BL/6jNpa mouse assessed as primary tumor growth inhibition at 3 mg/kg, po qd administered every 2 days started on day 7 post implantation measured after 21 days; assay type: functional, organism-based; conditions: time 7-21 day
In short: (§3)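 Female C57BL/6JNpa mice, 50000 B16/BL6 cells intradermally in both ear pinnae; primary tumor area (mm²) imaged days 7, 14, 21; randomized day 7 into groups of 5-6, oral dosing in PEG200 or PEG300 vehicle daily (or every 2 days) for 14 days; day 21 cervical lymph nodes weighed, metastasis lysates assayed for TIE-2 by ELISA; T/C ratios.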

B16-BL6 [9] = assay: Antitumor activity against mouse B16-BL6 cells implanted in C57BL/6jNpa mouse assessed as primary tumor growth inhibition by measuring T/C ratio at 3 mg/kg, po qd administered once every 2 days started on day 7 post implantation measured after 21 days; assay type: functional; conditions: time 7-21 day; in short: as §3
B16-BL6 [10] = assay: Antitumor activity against mouse B16-BL6 cells implanted in C57BL/6jNpa mouse assessed as primary tumor growth inhibition by measuring T/C ratio at 1 mg/kg, po qd administered every 2 days started on day 7 post implantation measured after 21 days; assay type: functional; conditions: time 7-21 day; in short: as §3
B16-BL6 [11] = assay: Antitumor activity against mouse B16-BL6 cells implanted in C57BL/6jNpa mouse assessed as metastatic tumor growth inhibition at 3 mg/kg, po qd administered once every 2 days started on day 7 post implantation measured after 21 days relative to control; assay type: functional, organism-based; conditions: time 7-21 day; in short: as §3
BN472 cell [12] = assay: Antitumor activity against rat BN472 cell implanted in Brown-Norway rat assessed as reduction in perfused blood vessels at 3 mg/kg, po qd measured upto 14 days by Hoechst staining based microscopic analysis; assay type: functional, organism-based; conditions: time <= 14.0 day
In short: (§4)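 BN472-bearing Brown-Norway rats dosed orally; Hoechst dye i.v. shortly before sacrifice to mark perfused vessels; tumors cryosectioned at 10 micron, blocked in 10 % goat serum/0.1 % Triton X-100, stained with rabbit anti-Ki67 (1:200) or anti-caspase 3 (1:10) and fluorescent secondary antibodies; fluorescence microscopy.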

BN472 cell [13] = assay: Antitumor activity against rat BN472 cell implanted in Brown-Norway rat assessed as reduction in cell growth at 3 mg/kg, po qd measured upto 14 days by Ki67 staining based microscopic analysis; assay type: functional, organism-based; conditions: time <= 14.0 day; in short: as §4
BN472 cell [14] = assay: Induction of apoptosis in rat BN472 cell implanted in Brown-Norway rat assessed as effect on caspase 3 level at 3 mg/kg, po qd measured upto 14 days by microscopic analysis; assay type: functional, organism-based; conditions: time <= 14.0 day
In short: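 BN472 fragments were grown in mammary fat pads of female Brown-Norway rats and dosed orally for 14 days. Hoechst dye was given i.v. 2 min before sacrifice. Excised tumors were cut as 10 micron frozen sections, blocked with 10 % normal goat serum/0.1 % Triton X-100 and stained with rabbit anti-rat caspase 3 (1:10), then a TRITC or FITC secondary. Read by fluorescence microscopy.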

[15] = Antitumor activity against rat BN472 cell implanted in Brown-Norway rat assessed as T/C ratio at 3 mg/kg, po qd measured upto 14 days; assay type: functional; conditions: time <= 14 day
In short: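 Female Brown-Norway rats (160-180 g) given 3 mm³ BN472 tumor fragments in mammary fat pads; at about 200 mm², randomized into groups of 7-8 and dosed orally with compound or PEG300 vehicle over 14 days; tumor growth followed, T/C computed; significance by 2-way RM-ANOVA.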

[16] = biological target: Tyrosine-protein kinase ABL1 (Homo sapiens) (UniProt P00519); assay: Inhibition of human recombinant GST-fused ABL expressed in baculovirus expression system using poly-Glu-Tyr (4:1) as substrate measured after 10 mins in presence of gamma-[33P]-ATP by scintillation counting analysis
Sequence of Tyrosine-protein kinase ABL1 (Homo sapiens) (P00519 whole entry, the tested form may be a part): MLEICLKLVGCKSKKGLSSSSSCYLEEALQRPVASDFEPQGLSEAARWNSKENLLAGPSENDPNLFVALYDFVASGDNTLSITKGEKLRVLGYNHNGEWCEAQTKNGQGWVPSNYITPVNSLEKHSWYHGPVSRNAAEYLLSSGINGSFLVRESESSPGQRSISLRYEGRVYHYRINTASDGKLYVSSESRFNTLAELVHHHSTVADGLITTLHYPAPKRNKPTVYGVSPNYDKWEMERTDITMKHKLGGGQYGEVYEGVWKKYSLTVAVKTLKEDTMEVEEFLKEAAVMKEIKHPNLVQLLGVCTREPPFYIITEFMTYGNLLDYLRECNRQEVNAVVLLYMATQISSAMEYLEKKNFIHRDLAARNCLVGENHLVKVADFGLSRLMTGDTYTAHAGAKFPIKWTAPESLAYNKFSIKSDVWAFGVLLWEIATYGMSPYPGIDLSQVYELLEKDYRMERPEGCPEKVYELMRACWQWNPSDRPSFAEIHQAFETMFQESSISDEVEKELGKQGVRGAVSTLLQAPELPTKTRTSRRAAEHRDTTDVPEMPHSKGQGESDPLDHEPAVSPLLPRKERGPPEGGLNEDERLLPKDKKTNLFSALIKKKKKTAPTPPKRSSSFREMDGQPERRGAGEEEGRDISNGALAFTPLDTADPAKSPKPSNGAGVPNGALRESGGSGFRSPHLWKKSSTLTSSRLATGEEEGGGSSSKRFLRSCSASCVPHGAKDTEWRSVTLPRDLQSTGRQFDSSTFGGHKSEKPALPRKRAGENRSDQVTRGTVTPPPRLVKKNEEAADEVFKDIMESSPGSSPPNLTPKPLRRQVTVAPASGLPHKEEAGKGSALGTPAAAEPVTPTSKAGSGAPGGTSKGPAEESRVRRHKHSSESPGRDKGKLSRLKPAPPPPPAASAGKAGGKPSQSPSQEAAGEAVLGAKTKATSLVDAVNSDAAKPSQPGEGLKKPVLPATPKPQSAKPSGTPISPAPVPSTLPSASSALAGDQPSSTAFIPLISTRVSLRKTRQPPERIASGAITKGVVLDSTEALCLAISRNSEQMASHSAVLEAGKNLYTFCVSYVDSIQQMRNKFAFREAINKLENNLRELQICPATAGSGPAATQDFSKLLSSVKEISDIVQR
In short: (§5)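 GST-fused kinase domains were expressed in baculovirus and purified on glutathione-Sepharose. 10 min at ambient temperature, stopped with EDTA. Filter binding and scintillation counting. IC50 by linear regression of percent inhibition.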

[17] = biological target: RAF proto-oncogene serine/threonine-protein kinase (Homo sapiens) (UniProt P04049); assay: Inhibition of human recombinant GST-fused cRAF expressed in baculovirus expression system using poly-Glu-Tyr (4:1) as substrate measured after 10 mins in presence of gamma-[33P]-ATP by scintillation counting analysis; in short: as §5
Sequence of RAF proto-oncogene serine/threonine-protein kinase (Homo sapiens) (P04049 whole entry, the tested form may be a part): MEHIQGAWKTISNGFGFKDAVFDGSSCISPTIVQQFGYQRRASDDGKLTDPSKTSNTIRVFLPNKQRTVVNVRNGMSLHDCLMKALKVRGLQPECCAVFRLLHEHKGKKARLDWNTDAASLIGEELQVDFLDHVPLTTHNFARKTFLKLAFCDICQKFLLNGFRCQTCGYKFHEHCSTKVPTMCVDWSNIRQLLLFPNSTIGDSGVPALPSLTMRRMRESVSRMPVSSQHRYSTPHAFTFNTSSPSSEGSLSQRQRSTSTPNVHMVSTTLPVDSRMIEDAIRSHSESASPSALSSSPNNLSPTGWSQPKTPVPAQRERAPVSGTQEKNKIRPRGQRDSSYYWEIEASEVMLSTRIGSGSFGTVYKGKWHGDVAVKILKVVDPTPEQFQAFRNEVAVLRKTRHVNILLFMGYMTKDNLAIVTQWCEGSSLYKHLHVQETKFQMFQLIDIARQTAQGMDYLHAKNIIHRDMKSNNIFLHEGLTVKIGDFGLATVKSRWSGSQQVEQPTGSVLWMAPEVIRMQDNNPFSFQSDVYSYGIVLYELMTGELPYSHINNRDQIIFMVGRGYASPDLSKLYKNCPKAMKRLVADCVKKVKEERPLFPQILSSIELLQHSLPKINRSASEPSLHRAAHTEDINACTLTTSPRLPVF

[18] = Clearance in OFA rat at 2.5 mg/kg, iv measured upto 24 hrs by HPLC/UV analysis; assay type: ADME, organism-based; conditions: in vivo
In short: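 Catheters were placed in the femoral artery and vein of female OFA rats, followed by 96 h recovery. IV doses went into the femoral vein: 2.5 mg/kg in ethanol/dimethylisosorbide/PEG400/5 % glucose (10/15/35/40), or 1 mg/kg in NMP/PEG200 (30:70). Plasma samples at 5, 15, 30 min and 1, 2, 4, 6, 8, 24 h. Parameters reported over 24 h. n=2–4.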

[19] = Oral bioavailability in OFA rat at 25 mg/kg measured upto 24 hrs by HPLC/UV analysis; assay type: ADME, organism-based; conditions: in vivo; in short: as §1

Vd [1]: 0.63 L/kg
AUC/dose [2]: 13.2 µmol·h/L
bioavailability [3]: 46%
SMILES: O=C(Nc1cccc(C(F)(F)F)c1)c1cccc2cc(Oc3cc(CO)ncn3)ccc12 [BFH-772]

SMILES: Nc1nccc(Oc2ccc3c(C(=O)Nc4ccc(F)c(C(F)(F)F)c4)cccc3c2)n1
Activity (Mus musculus [4]): 65%
Activity (Mus musculus [5]): 61%
Activity (Mus musculus [6]): 65%
T/C (Mus musculus [7]): 0.34
Activity (B16-BL6 [8]): Active
T/C (B16-BL6 [9]): 0.39
T/C (B16-BL6 [10]): 0.6
Activity (B16-BL6 [11]): Active
Activity (BN472 cell [12]): Active
Activity (BN472 cell [13]): Active
Activity (BN472 cell [14]): Active
T/C [15]: 0.056

inhibition [16]: Active
inhibition [17]: Active
clearance [18]: 11 mL/min/kg
bioavailability [19]: 35%
SMILES: Nc1nccc(Oc2ccc3c(C(=O)Nc4cccc(C(F)(F)F)c4)cccc3c2)n1
